Measurements reported in ChEMBL document CHEMBL3797027, “Potent anti-proliferative actions of a non-diuretic glucosamine derivative of ethacrynic acid” (Bioorg Med Chem Lett, 2016).
The source made the active and inactive calls. The calls are words filed in the database; no cut-off is given here.

What was measured:
[1] = system: Mus musculus; test: Toxicity in mouse assessed as induction of stress at 120 mg/kg/week for 2 weeks; assay type: organism-based; conditions: in vivo, 336 h
[2] = biological target: Glutathione S-transferase P (Homo sapiens) (UniProt P09211); test: Inhibition of GSTP1 in human HCT116 cells assessed as reduction in GST-pi activity at 50 uM pre-incubated for 3 hrs followed by chlorodinitrobenzene and reduced glutathione addition by photometric assay; conditions: HCT-116
[3] = biological target: Glutathione S-transferase P (Homo sapiens) (UniProt P09211); test: Inhibition of GSTP1 in human HCT116 cells assessed as reduction in GST-pi activity pre-incubated for 3 hrs followed by chlorodinitrobenzene and reduced glutathione addition by photometric assay; conditions: HCT-116
[4] = system: NCI-H1299; test: Induction of ROS generation in human H1299 cells at 20 and 40 uM incubated for 3 hrs after pre-incubation with 3 mM NAC for 1 hr by DCFDA staining based flow cytometry; assay type: functional, cell-based
Summary of the method: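 Cells were exposed for 3 h to compound, or to 25 µM H2O2 as positive control. Where indicated, 3 mM N-acetylcysteine was given 1 h before treatment. Pellets were stained with DCF-DA for 30 min, and intracellular ROS was read as fluorescence shift by flow cytometry against untreated controls.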

Chain of Glutathione S-transferase P (Homo sapiens) (P09211 2-210 limits assumed): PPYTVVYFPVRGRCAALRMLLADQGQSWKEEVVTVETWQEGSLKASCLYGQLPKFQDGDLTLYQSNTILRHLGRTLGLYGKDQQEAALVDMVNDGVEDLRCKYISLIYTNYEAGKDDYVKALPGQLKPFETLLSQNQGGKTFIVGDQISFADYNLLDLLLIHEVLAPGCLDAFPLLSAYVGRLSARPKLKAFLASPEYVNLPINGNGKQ

Imax [2]: 60%
Activity [3]: Dose-dependent effect
SMILES: C=C(CC)C(=O)c1ccc(OCC(=O)N[C@@H]2[C@@H](O)[C@H](O)[C@@H](CO)O[C@H]2O)c(Cl)c1Cl
Activity [1]: Non-toxic
Activity [4]: inactive
